Experiment [1] deals with GTPase KRas (Homo sapiens), P01116 [G12C]. The experiment is described as follows: Binding affinity to recombinant GDP-loaded KRAS G12C mutant (unknown origin) assessed as half life at 115 uM by CPM-probe based fluorescence assay. In a few lines: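 Chemosensor competition assay. Purified recombinant GDP-loaded KRAS G12C incubated with compound, then probed at several time points with a probe detecting free unreacted Cys12 thiol. Read-out combines GDP displacement kinetics with covalent inactivation.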
Sequence of GTPase KRas (Homo sapiens), P01116 [G12C] (P01116 whole entry G12C): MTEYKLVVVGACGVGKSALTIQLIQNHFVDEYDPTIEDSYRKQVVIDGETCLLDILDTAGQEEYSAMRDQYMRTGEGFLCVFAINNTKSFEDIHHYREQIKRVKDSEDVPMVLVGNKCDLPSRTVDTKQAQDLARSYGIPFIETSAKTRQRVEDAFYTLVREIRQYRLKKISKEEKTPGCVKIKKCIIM

The target in the next experiment is GTPase KRas (Homo sapiens, UniProt P01116, G12C). Put plainly: Binding affinity to GMP-stabilized FLAG-tagged KRAS G12C mutant (unknown origin) using desthiobiotin-GTP probe by alphascreen assay. In a few lines:
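Nucleotide-free recombinant KRAS G12C purified and stabilised with excess GMP, incubated with compound, then probed with GTP-desthiobiotin acyl phosphate probe (reacts with Lys16). Desthiobiotinylated protein detected by AlphaScreen (ActivAlpha). Observed reaction rates plotted against compound concentration and fit to kobs = kinact[I]/(Ki + [I]) to extract kinact and Ki.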

The test system of experiment [2] is GTPase KRas (Homo sapiens), P01116 [G12C]. Put plainly: Binding affinity to GMP-stabilized FLAG-tagged KRAS G12C mutant (unknown origin) assessed as inactivation constant using desthiobiotin-GTP probe by alphascreen assay. In outline:
(§1)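 Nucleotide-free purified KRAS G12C, stabilized with excess GMP, incubated with compound. Remaining enzyme then labeled by a GTP-desthiobiotin acyl phosphate probe that reacts with Lys16, and detected with AlphaScreen reagents. Reaction rates were plotted against compound concentration and fit to kobs = kinact[I]/(Ki + [I]) to estimate kinact and Ki.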

Experiment [3] shares this test system. The experiment is described as follows: Binding affinity to GMP-stabilized FLAG-tagged KRAS G12C mutant (unknown origin) assessed as ratio of Kinact to Ki using desthiobiotin-GTP probe by alphascreen assay. In outline:
as §1

A short description of experiment [4]: Binding affinity to Mg2+ ion assessed as compound concentration required to show half maximal Mg2+ dependent shift by 31P NMR analysis.
Experiment [5] can be described thus: Binding affinity to Mg2+ ion assessed as compound concentration required to reach Mg2+ dependent shift plateau by 31P NMR analysis.

Sequence of GTPase KRas (P01116 whole entry G12C): as above

Take `Nc1nc2c(ncn2[C@@H]2O[C@H](COP(=O)(O)C(F)(F)P(=O)(O)OCCCNC(=O)CCl)[C@@H](O)[C@H]2O)c(=O)[nH]1`: in experiment [1], the T1/2 is 1.06 h. In addition, at GTPase KRas, the Ki is 0.382 µM. The Kinact in experiment [2] is 0.3 min⁻¹. Further, the Ratio in experiment [3] was determined as 0.8 min⁻¹ µM⁻¹. In addition, the Activity in experiment [4] is less than 20 equiv.
Turning to `Nc1nc2c(ncn2[C@@H]2O[C@H](COP(=O)(O)CP(=O)(O)O[C@@H]3CC[C@H](NC(=O)CCl)C3)[C@@H](O)[C@H]2O)c(=O)[nH]1` (mixture of isomers), the T1/2 in experiment [1] was determined as 42 h. Besides, the Ki on GTPase KRas amounted to 50 µM. In experiment [2], the Kinact is 1 min⁻¹. In experiment [3], the Ratio amounted to 0.02 min⁻¹ µM⁻¹.
The matching figures for `Nc1nc2c(ncn2[C@@H]2O[C@H](COP(=O)(O)CC(=O)OCCNC(=O)CCl)[C@@H](O)[C@H]2O)c(=O)[nH]1`: 84 h, 15.2 µM, 0.055 min⁻¹ and 0.003 min⁻¹ µM⁻¹.
The matching figures for `Nc1nc2c(ncn2[C@@H]2O[C@H](COS(=O)(=O)NC(=O)OCCNC(=O)CCl)[C@@H](O)[C@H]2O)c(=O)[nH]1`: 9.5 h, 5 µM, 0.24 min⁻¹ and 0.05 min⁻¹ µM⁻¹.
For the compound `Nc1nc2c(ncn2[C@@H]2O[C@H](COC(=O)CS(=O)(=O)NCCNC(=O)CCl)[C@@H](O)[C@H]2O)c(=O)[nH]1`, in experiment [1], the T1/2 was determined as 24 h. The Ki on GTPase KRas was greater than 10 µM.
For the compound `Nc1nc2c(ncn2[C@@H]2O[C@H](COP(=O)(O)C(F)(F)P(=O)(O)OCCNC(=O)CCl)[C@@H](O)[C@H]2O)c(=O)[nH]1`, in experiment [1], the T1/2 was found to be 4.2 h. This compound returned an inhibitory constant (Ki) at GTPase KRas of 0.38 µM. For the same compound, the Kinact in experiment [2] was 0.365 min⁻¹. Besides, the Ratio in experiment [3] is 0.9 min⁻¹ µM⁻¹.
The matching figures for `Nc1nc2c(ncn2[C@@H]2O[C@H](COC(=O)CP(=O)(O)OCCNC(=O)CCl)[C@@H](O)[C@H]2O)c(=O)[nH]1`: 47 h, 2.2 µM, 0.053 min⁻¹ and 0.02 min⁻¹ µM⁻¹.
In the case of `Nc1nc2c(ncn2[C@@H]2O[C@H](COP(=O)(O)CP(=O)(O)OC3CCCN(C(=O)CCl)C3)[C@@H](O)[C@H]2O)c(=O)[nH]1` (mixture of isomers), the T1/2 in experiment [1] came out at 12 h. This compound also had a Ki on GTPase KRas of 3.5 µM. Besides, in experiment [2], the Kinact amounted to 0.55 min⁻¹. Moreover, the Ratio in experiment [3] amounted to 0.16 min⁻¹ µM⁻¹.
With `Nc1nc2c(ncn2[C@@H]2O[C@H](COP(=O)(O)CS(=O)(=O)NCCNC(=O)CCl)[C@@H](O)[C@H]2O)c(=O)[nH]1`, the T1/2 in experiment [1] came out at 2.3 h. Further, on GTPase KRas, the affinity corresponds to a Ki of 1.6 µM. For the same compound, the Kinact in experiment [2] stood at 0.33 min⁻¹. Moreover, in experiment [3], the Ratio is 0.2 min⁻¹ µM⁻¹.
The matching figures for `Nc1nc2c(ncn2[C@@H]2O[C@H](COP(=O)(O)C(F)P(=O)(O)OCCNC(=O)CCl)[C@@H](O)[C@H]2O)c(=O)[nH]1` (mixture of isomers): 6.6 h, 8 µM, 0.21 min⁻¹ and 0.03 min⁻¹ µM⁻¹.
For the compound `Nc1nc2c(ncn2[C@@H]2O[C@H](COP(=O)(O)OP(=O)(O)O)[C@@H](O)[C@H]2O)c(=O)[nH]1`, the Activity in experiment [5] was determined as 2 equiv; in experiment [4], 0.5 equiv.
On to `Nc1nc2c(ncn2[C@@H]2O[C@H](COP(=O)(O)CP(=O)(O)OC3CCN(C(=O)CCl)C3)[C@@H](O)[C@H]2O)c(=O)[nH]1` (stereo not given in full), for which the T1/2 in experiment [1] amounted to 1.1 h. For the same compound, the affinity at GTPase KRas, expressed as Ki, was 0.92 µM. For the same compound, in experiment [2], the Kinact was 2.2 min⁻¹. Further, the Ratio in experiment [3] was 2.4 min⁻¹ µM⁻¹.
The matching figures for `CC(C)(CNC(=O)CCl)COP(=O)(O)CP(=O)(O)OC[C@H]1O[C@@H](n2cnc3c(=O)[nH]c(N)nc32)[C@H](O)[C@@H]1O`: 20 h, 5 µM, 0.14 min⁻¹ and 0.028 min⁻¹ µM⁻¹.
Take `C=CC(=O)NCCOP(=O)(O)OP(=O)(O)OC[C@H]1O[C@@H](n2cnc3c(=O)[nH]c(N)nc32)[C@H](O)[C@@H]1O`: the T1/2 in experiment [1] stood at 0.6 h. Further, affinity on GTPase KRas was put at a Ki of 0.28 µM. Further, the Kinact in experiment [2] was determined as 2.12 min⁻¹. The Ratio in experiment [3] came out at 7.6 min⁻¹ µM⁻¹.
As for `Nc1nc2c(ncn2[C@@H]2O[C@H](COP(=O)(O)OP(=O)(O)OP(=O)(O)O)[C@@H](O)[C@H]2O)c(=O)[nH]1`, the values for the Activity in experiment [5] and in experiment [4] were 2 equiv and 0.5 equiv, respectively.
With `Nc1nc2c(ncn2[C@@H]2O[C@H](COP(=O)(O)CP(=O)(O)O[C@@H]3CC[C@@H](NC(=O)CCl)C3)[C@@H](O)[C@H]2O)c(=O)[nH]1` (mixture of isomers), the T1/2 in experiment [1] turned out to be 64 h. Moreover, the inhibition constant Ki at GTPase KRas came to 36 µM. Further, the Kinact in experiment [2] worked out at 2.3 min⁻¹. For the same compound, the Ratio in experiment [3] came out at 0.06 min⁻¹ µM⁻¹.
The matching figures for `Nc1nc2c(ncn2[C@@H]2O[C@H](COP(=O)(O)CP(=O)(O)OCCCNC(=O)CCl)[C@@H](O)[C@H]2O)c(=O)[nH]1`: 2.5 h, 0.374 µM, 0.07 min⁻¹ and 0.2 min⁻¹ µM⁻¹.
`Nc1nc2c(ncn2[C@@H]2O[C@H](COP(=O)(O)CP(=O)(O)OCCNC(=O)CCl)[C@@H](O)[C@H]2O)c(=O)[nH]1`: the T1/2 in experiment [1] is 2.1 h. At GTPase KRas, this compound came in with a Ki of 2.7 µM. Moreover, the Kinact in experiment [2] was found to be 0.06 min⁻¹. The Ratio in experiment [3] was found to be 0.02 min⁻¹ µM⁻¹.
On to `COC(=O)/C=C/CCCOP(=O)(O)CP(=O)(O)OC[C@H]1O[C@@H](n2cnc3c(=O)[nH]c(N)nc32)[C@H](O)[C@@H]1O`, for which the T1/2 in experiment [1] came out at 120 h. This compound returned a Ki at GTPase KRas greater than 20 µM.
On to `Nc1nc2c(ncn2[C@@H]2O[C@H](COP(=O)(O)OP(=O)(O)OCCNC(=O)CCl)[C@@H](O)[C@H]2O)c(=O)[nH]1`, for which, in experiment [1], the T1/2 is 0.68 h. This compound also gave a Ki at GTPase KRas of 0.009 µM. The Kinact in experiment [2] is 0.86 min⁻¹. In addition, the Ratio in experiment [3] came to 95 min⁻¹ µM⁻¹.
For `Nc1nc2c(ncn2[C@@H]2O[C@H](CNc3c(NCCCNC(=O)CCl)c(=O)c3=O)[C@@H](O)[C@H]2O)c(=O)[nH]1`, the T1/2 in experiment [1] turned out to be 13 h. The Ki on GTPase KRas was greater than 25 µM.
